Assay [1] has as its target T1, RecQ-like DNA helicase BLM (Homo sapiens, UniProt P54132). Put plainly: Inhibition of His-tagged BLM (unknown origin) expressed in Escherichia coli BL21 (DE3) assessed as reduction in BLM helicase unwinding activity at 50 uM using 5'-biotin labeled forked-DNA as substrate after 1 hr by PAGE analysis. The method in brief:
(§1)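 BLM642-1296 (His-tagged, E. coli BL21(DE3)) preincubated with ligand (1.0, 10, 50 μM; ≤1% DMSO) for 1 h at 4 °C. Reaction: 8 nM annealed 5′-biotin duplex forked DNA, 32 nM BLM, 2 mM ATP, 0.1% BSA, 1 h.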

In assay [2] the target is T1, RecQ-like DNA helicase BLM. In words: Inhibition of His-tagged BLM (unknown origin) expressed in Escherichia coli BL21 (DE3) assessed as reduction in BLM helicase unwinding activity at 10 uM using 5'-biotin labeled forked-DNA as substrate after 1 hr by PAGE analysis. Summed up: as §1
Assay [3] addresses T1, RecQ-like DNA helicase BLM. In words: Inhibition of His-tagged BLM (unknown origin) expressed in Escherichia coli BL21 (DE3) assessed as reduction in BLM helicase unwinding activity at 1 uM using 5'-biotin labeled forked-DNA as substrate after 1 hr by PAGE analysis. Summed up: as §1
The target of assay [4] is T1, RecQ-like DNA helicase BLM. In words: Inhibition of BLM in human HCT116 cells assessed as induction of HRR up-regulation after 24 hrs by GFP-based flow cytometry. It is filed as cell-based. The method in brief:
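HCT116 cells (2×10^5) co-transfected with DR-GFP HRR reporter and I-SceI plasmid; 24 h later treated with 0–2 μM ligand (reference 0–50 μM); BLM siRNA knockdown where stated. GFP-positive cells counted by flow cytometry and normalised to untreated; triplicate, mean ± SD.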
In general terms: A flow cytometer gives signals particle by particle.

In assay [5] the target is T1, RecQ-like DNA helicase BLM. To be noted: 50 uM.

Active and inactive are the calls of the source. The calls are words filed in the database; no cut-off is given here.

T1 sequence (P54132 whole entry): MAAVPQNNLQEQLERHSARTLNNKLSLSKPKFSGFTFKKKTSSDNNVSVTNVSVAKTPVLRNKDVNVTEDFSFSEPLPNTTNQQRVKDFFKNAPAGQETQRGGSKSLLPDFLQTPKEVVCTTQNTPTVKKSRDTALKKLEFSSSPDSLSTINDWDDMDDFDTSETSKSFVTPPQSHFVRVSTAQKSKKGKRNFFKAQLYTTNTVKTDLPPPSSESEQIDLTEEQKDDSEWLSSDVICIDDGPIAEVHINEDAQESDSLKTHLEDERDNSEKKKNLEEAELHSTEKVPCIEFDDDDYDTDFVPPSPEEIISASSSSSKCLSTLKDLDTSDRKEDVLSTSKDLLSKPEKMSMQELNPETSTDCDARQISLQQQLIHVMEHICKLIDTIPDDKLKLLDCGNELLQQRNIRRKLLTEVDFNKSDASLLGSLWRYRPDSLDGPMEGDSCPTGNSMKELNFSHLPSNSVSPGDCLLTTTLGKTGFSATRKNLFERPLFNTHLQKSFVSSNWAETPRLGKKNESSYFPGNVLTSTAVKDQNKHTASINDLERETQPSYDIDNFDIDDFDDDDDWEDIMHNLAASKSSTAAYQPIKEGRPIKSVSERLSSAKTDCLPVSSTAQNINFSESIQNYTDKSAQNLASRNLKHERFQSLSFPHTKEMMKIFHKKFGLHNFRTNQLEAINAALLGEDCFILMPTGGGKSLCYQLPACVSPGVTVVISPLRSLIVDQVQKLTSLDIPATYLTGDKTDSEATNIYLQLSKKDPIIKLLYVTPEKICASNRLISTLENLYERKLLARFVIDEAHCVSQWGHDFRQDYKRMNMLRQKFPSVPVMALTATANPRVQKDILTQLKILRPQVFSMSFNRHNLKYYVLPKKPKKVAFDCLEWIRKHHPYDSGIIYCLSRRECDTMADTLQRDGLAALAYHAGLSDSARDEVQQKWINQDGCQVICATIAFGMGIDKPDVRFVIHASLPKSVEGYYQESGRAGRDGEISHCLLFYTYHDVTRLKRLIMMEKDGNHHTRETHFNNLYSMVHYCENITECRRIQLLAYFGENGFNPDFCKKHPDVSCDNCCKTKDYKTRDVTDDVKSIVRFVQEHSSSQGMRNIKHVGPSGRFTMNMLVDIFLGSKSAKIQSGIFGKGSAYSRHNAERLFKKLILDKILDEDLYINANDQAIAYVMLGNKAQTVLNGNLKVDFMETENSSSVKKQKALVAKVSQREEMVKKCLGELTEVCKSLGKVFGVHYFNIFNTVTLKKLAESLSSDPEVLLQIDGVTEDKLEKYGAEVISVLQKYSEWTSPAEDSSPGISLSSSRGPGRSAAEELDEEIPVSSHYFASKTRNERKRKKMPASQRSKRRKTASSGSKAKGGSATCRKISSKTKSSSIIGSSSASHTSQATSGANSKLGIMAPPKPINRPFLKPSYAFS

`O=C(Nc1ccc(F)c(C(F)(F)F)c1)Nc1nnc(-c2ccncc2)s1`: the inhibition entry in assay [1], in assay [2] and in assay [3] was “Active” in each case. For the same compound, the EC in assay [4] amounted to 50 µM. Besides, in assay [5], the inhibition entry is “inactive”.
With `CCN(CC)CCCNc1cc2nc3n(c(=O)c2cc1F)CC/C3=C\c1ccc(CC(C)C)cc1`, the inhibition entry in assay [1], in assay [2] and in assay [3] was “Active” throughout.
As for `CCN(CC)CCCNc1cc2nc3n(c(=O)c2cc1F)CC/C3=C\c1ccc(C(F)(F)F)cc1`, the inhibition entry in assay [1], in assay [2] and in assay [3] was “Active” throughout.
As for `CCN(CC)CCCNc1cc2nc3n(c(=O)c2cc1F)CC/C3=C\c1ccc(C(C)(C)C)cc1`, the inhibition result in assay [1], in assay [2] and in assay [3] was “Active” in each case.

These data come from ChEMBL document CHEMBL4316604, “Discovery of Isaindigotone Derivatives as Novel Bloom's Syndrome Protein (BLM) Helicase Inhibitors That Disrupt the BLM/DNA Interactions and Regulate the Homologous Recombination Repair” (J Med Chem, 2019).
